The subject of experiment [1] is Pseudomonas aeruginosa (ATCC 9027). Briefly: Antibacterial MIC, macrodilution method, P. aeruginosa. The experiment is classed as cell-based. The following applies: ATCC9027, read-out: MIC P. aeruginosa. Put shortly:
(§1)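 CLSI M07-A9 tube macrodilution. Strains were grown overnight on nutrient agar at 37 °C, and colonies were suspended in Mueller-Hinton broth. Inoculum was 1 × 10^6 per mL (5 × 10^5 per mL in test). DMSO stock was 5120 μg/mL. Final concentrations were 256 to […] in 2 mL. Tubes were incubated at 37 °C for 16–20 h. Controls were inoculum with and without 1% DMSO, and broth alone.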

Experiment [2] concerns Klebsiella pneumoniae (ATCC 27736). The experiment in a line: Antibacterial MIC, macrodilution method, K. pneumoniae. The following applies: ATCC27736, read-out: MIC K. pneumoniae. Format: cell-based. A digest of the protocol: as §1
In experiment [3] the test system is NCI-H460 non-small cell lung cancer cells. The experiment in a line: Antiproliferative assay. The experiment is classed as cell-based. The conditions noted are these: Homo sapiens, NCI-H460, 72 h, read-out: IC50 NCI-H460. A digest of the protocol: (§2)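 Adherent lines were seeded at 500 (Capan-1), 1000 (LN-229, HCT-116) or 1500 (NCI-H460) cells/well and dosed after overnight incubation. Suspension lines were seeded at 2500 (HL-60, K-562, Z-138) or 5500 (DND-41) cells/well directly onto compound. Seven 5-fold concentrations ran from 100 to 0.006 μM for 72 h. Viability was read as MTS absorbance at 490 nm after 3 h, and IC50 was derived from OD values. Two independent experiments.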

Another experiment concerns salmon sperm DNA. The experiment in a line: Fluorescent intercalator displacement. Format: binding. The conditions noted are these: tested at 250, 100 and 40 μM; result in words. Put shortly:
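Competitive fluorescence-polarization displacement. Acridine orange (50 nM) and salmon sperm DNA (6 μg/mL) were mixed with test compound at 250, 100 or 40 μM in HEN buffer (10 mM HEPES pH 7.5, 1 mM EDTA, 100 mM NaCl). Mixtures stood 20 min in the dark. mP was normalized to the DMSO control, with mitoxantrone (10 μM) as positive control.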

For experiment [4], the system named is HL-60 acute myeloid leukemia cells. Briefly: Antiproliferative assay. The experiment is classed as cell-based. The following applies: Homo sapiens, HL-60, 72 h, read-out: IC50 HL-60. Put shortly:
as §2

In experiment [5] the test system is Escherichia coli (ATCC 25922). The experiment in a line: Antibacterial MIC, macrodilution method, E. coli. The following applies: ATCC25922, read-out: MIC E. coli. The experiment is classed as cell-based. Put shortly:
as §1

Experiment [6] deals with LN-229 glioblastoma cells. The experiment in a line: Antiproliferative assay. Format: cell-based. The following applies: Homo sapiens, LN-229, 72 h, read-out: IC50 LN-229. A digest of the protocol:
as §2

The test system of experiment [7] is HCT-116 colon carcinoma cells. The experiment in a line: Antiproliferative assay. The experiment is classed as cell-based. The following applies: Homo sapiens, HCT-116, 72 h, read-out: IC50 HCT-116. A digest of the protocol: as §2
In experiment [8] the test system is Capan-1 pancreatic adenocarcinoma cells. The experiment in a line: Antiproliferative assay. The experiment is classed as cell-based. The following applies: Homo sapiens, CAPAN-1, 72 h, read-out: IC50 Capan-1. A digest of the protocol:
as §2

Experiment [9] deals with K-562 chronic myeloid leukemia cells. The experiment in a line: Antiproliferative assay. Format: cell-based. The conditions noted are these: Homo sapiens, K562, 72 h, read-out: IC50 K-562. Put shortly:
as §2

For experiment [10], the system named is Staphylococcus aureus (ATCC 25923). Briefly: Antibacterial MIC, macrodilution method, S. aureus. Format: cell-based. The conditions noted are these: ATCC25923, read-out: MIC S. aureus. Put shortly: as §1
Experiment [11] concerns eight human tumor cell lines. Briefly: Antiproliferative assay, span over the panel of tumor cell lines. The experiment is classed as cell-based. The following applies: 72 h, read-out: IC50 range across tested tumor cell lines. Put shortly:
as §2

Consider twelve molecules from paper PMC12062833 (RSC Medicinal Chemistry, 2025).

Structures are written as SMILES. Values after ≈ are worked out from the molar mass of the structure shown.

Take `O=C(COc1ccc(-c2nc3ccc(F)cc3[nH]2)cc1F)N1CCOCC1` [Compound 27, 2-(2-Fluoro-4-(6-fluoro-1H-benzo[d]imidazol-2-yl)phenoxy)-1-morpholinoethan-1-one]: the minimal inhibitory concentration (MIC) in experiment [1], in experiment [2], in [5] and in experiment [10] was above 256 µg/mL each time. In addition, the half-inhibitory concentration (IC50) in experiment [3], in [4], in [6], in [7], in experiment [8] and in [9] was above 100 µM throughout. Besides, the “DNA intercalation (acridine orange displacement, fluorescence polarization)” value (from here on “DNA intercalation”) with salmon sperm DNA is “exhibit clear intercalating properties”.
For `O=C(COc1ccc(-c2nc3ccccc3[nH]2)cc1F)N1CCOCC1` [Compound 22, 2-(4-(1H-Benzo[d]imidazol-2-yl)-2-fluorophenoxy)-1-morpholinoethan-1-one], the IC50 in experiment [3], in experiment [4], in experiment [6], in [7], in experiment [8] and in experiment [9] was above 100 µM in each case. The “DNA intercalation” value with salmon sperm DNA was “exhibit clear intercalating properties”.
On to `Fc1cc(-c2nc3ccccc3[nH]2)ccc1OCc1cn(CCN2CCOCC2)nn1` [Compound 31, 4-(2-(4-((4-(1H-Benzo[d]imidazol-2-yl)-2-fluorophenoxy)methyl)-1H-1,2,3-triazol-1-yl)ethyl)morpholine], for which the minimum inhibitory concentration (MIC) in [1], in [2], in [5] and in [10] was above 256 µg/mL in each case. The 50% inhibitory concentration (IC50) in experiment [3] was above 100 µM; in experiment [4], 66.1 ± 4 µM; in experiment [6], above 100 µM; in experiment [7], above 100 µM; in experiment [8], 40.6 ± 2.5 µM; in [9], 73 ± 3 µM.
Take `CCN(CC)CCOc1ccc(-c2nc3ccc(Cl)cc3[nH]2)cc1` [Compound 15, 2-(4-(6-Chloro-1H-benzo[d]imidazol-2-yl)phenoxy)-N,N-diethylethan-1-amine]: the MIC in experiment [1] was above 256 µg/mL; in experiment [2] it was above 256 µg/mL; in [5], 256 µg/mL (≈ 744 µM); in experiment [10], above 256 µg/mL. The IC50 in [3] amounted to 41.3 ± 3.7 µM; in experiment [4], 29.2 ± 2.2 µM; in experiment [6], 44 ± 0.8 µM; in [7], 47.2 ± 1.8 µM; in [8], 25.1 ± 3.7 µM; in experiment [9] it was 8.7 ± 1.1 µM.
As for `Fc1ccc2nc(-c3ccc(OCc4cn(CCN5CCOCC5)nn4)c(F)c3)[nH]c2c1` [Compound 33, 4-(2-(4-((2-Fluoro-4-(6-fluoro-1H-benzo[d]imidazol-2-yl)phenoxy)methyl)-1H-1,2,3-triazol-1-yl)ethyl)morpholine], the MIC in [1], in experiment [2], in [5] and in [10] was above 256 µg/mL throughout. In addition, the IC50 was above 100 µM in experiment [3]; 65.1 ± 2.8 µM in experiment [4]; above 100 µM in experiment [6]; above 100 µM in experiment [7]; 47 ± 4.3 µM in experiment [8]; 29.6 ± 1.9 µM in experiment [9].
For `O=C(COc1ccc(-c2nc3ccccc3[nH]2)cc1)N1CCOCC1` [Compound 14, 2-(4-(1H-Benzo[d]imidazol-2-yl)phenoxy)-1-morpholinoethan-1-one], the minimal inhibitory concentration (MIC) in [1], in [2], in experiment [5] and in experiment [10] was above 256 µg/mL each time. The 50% inhibitory concentration (IC50) in experiment [3], in experiment [4], in experiment [6], in [7], in [8] and in [9] was above 100 µM throughout.
In the case of `c1ccc2[nH]c(-c3ccc(OCCN4CCOCC4)cc3)nc2c1` [Compound 13, 4-(2-(4-(1H-Benzo[d]imidazol-2-yl)phenoxy)ethyl)morpholine], the minimum inhibitory concentration (MIC) in experiment [1], in experiment [2], in experiment [5] and in [10] was above 256 µg/mL each time. For the same molecule, the 50% inhibitory concentration (IC50) in experiment [3] is above 100 µM; in experiment [4] it was 54.2 ± 4.1 µM; in [6], above 100 µM; in experiment [7] it was above 100 µM; in [8], 42.1 ± 3.7 µM; in experiment [11], 37.3 to 79.8 µM. The IC50 in experiment [9] was determined as 79.8 ± 1.3 µM.
Consider `Clc1ccc2nc(-c3ccc(OCc4cn(CCN5CCOCC5)nn4)cc3)[nH]c2c1` [Compound 29, 4-(2-(4-((4-(6-Chloro-1H-benzo[d]imidazol-2-yl)phenoxy)methyl)-1H-1,2,3-triazol-1-yl)ethyl)morpholine], for which the minimum inhibitory concentration (MIC) in experiment [1], in experiment [2], in experiment [5] and in [10] was above 256 µg/mL in each case. In addition, the IC50 in [3] is above 100 µM; in experiment [4] it was at least 98.1 µM; in experiment [6] it was above 100 µM; in experiment [7] it was above 100 µM; in [8], above 100 µM; in [9] it was above 100 µM.
Turning to `Fc1ccc2nc(-c3ccc(OCCN4CCOCC4)cc3)[nH]c2c1` [Compound 19, 4-(2-(4-(6-Fluoro-1H-benzo[d]imidazol-2-yl)phenoxy)ethyl)morpholine], the IC50 is above 100 µM in [3]; above 100 µM in experiment [4]; above 100 µM in experiment [6]; above 100 µM in [7]; at least 69.1 µM in [8]; 37.3 to 79.8 µM in [11]. Besides, the 50% inhibitory concentration (IC50) in [9] is above 100 µM.
Consider `Fc1cc(-c2nc3ccc(Cl)cc3[nH]2)ccc1OCc1cn(CCN2CCOCC2)nn1` [Compound 32, 4-(2-(4-((4-(6-Chloro-1H-benzo[d]imidazol-2-yl)-2-fluorophenoxy)methyl)-1H-1,2,3-triazol-1-yl)ethyl)morpholine], for which the minimum inhibitory concentration (MIC) in [1], in experiment [2], in experiment [5] and in [10] was above 256 µg/mL throughout. In addition, the IC50 in [3] is above 100 µM; in [4] it was above 100 µM; in experiment [6] it was above 100 µM; in [7] it was above 100 µM; in experiment [8], 54.9 ± 5.1 µM; in experiment [9] it was above 100 µM.
As to `c1ccc2[nH]c(-c3ccc(OCc4cn(CCN5CCOCC5)nn4)cc3)nc2c1` [Compound 28, 4-(2-(4-((4-(1H-Benzo[d]imidazol-2-yl)phenoxy)methyl)-1H-1,2,3-triazol-1-yl)ethyl)morpholine], the minimum inhibitory concentration (MIC) in experiment [1] is above 256 µg/mL; in experiment [2], above 256 µg/mL; in experiment [5], 256 µg/mL (≈ 633 µM); in [10], above 256 µg/mL. The IC50 in experiment [3] is above 100 µM; in experiment [4], at least 70 µM; in [6], above 100 µM; in [7], above 100 µM; in experiment [8], 47.2 ± 0.4 µM; in experiment [9], at least 88 µM.
For the molecule `CCN(CC)CCOc1ccc(-c2nc3ccc(F)cc3[nH]2)cc1F` [Compound 26, N,N-Diethyl-2-(2-fluoro-4-(6-fluoro-1H-benzo[d]imidazol-2-yl)phenoxy)ethan-1-amine], the minimum inhibitory concentration (MIC) in [1], in experiment [2], in experiment [5] and in experiment [10] was above 256 µg/mL throughout. Besides, the half-inhibitory concentration (IC50) in experiment [3] is 35.9 ± 1.3 µM; in [4], 33.8 ± 3.3 µM; in experiment [6], 51.5 ± 0.1 µM; in [7] it was 49.5 ± 0.4 µM; in experiment [8], 35.4 ± 2.7 µM; in experiment [9], 19.1 ± 1.8 µM. Besides, in the experiment on salmon sperm DNA, the “DNA intercalation” value is reported as “scored best in the binding assay”.
